Data from paper PMC11696060 (Nature Communications, 2025).

What was measured:
[1] = test system: wild-type Arabidopsis seedlings; test: Hypocotyl elongation assay, wild-type Arabidopsis co-treated with KAR2; type: in vivo, Arabidopsis thaliana; conditions: 0.3 µM KAR2
[2] = test system: wild-type Arabidopsis seeds; type: in vivo, Arabidopsis thaliana; conditions: after high temperature, 1 µM KAR2
Method in brief: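 Sterilized, stratified Columbia seeds (~30 per well) sown on 0.2% phytoagar containing 1 µM KAR₂ and a concentration series of test compound. Incubated at 30 °C under continuous white light (20 μmol m⁻² s⁻¹) 48 h, then 22 °C for 48 h. Germination % = germinated/total seeds per well; 6 biological replicates, means ± SE; one-way ANOVA with Tukey's HSD.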

Q: Which “Concentration at which KAR2-suppressed hypocotyl length is restored” value [1] does the source give for `O=C(N1CCc2ccccc21)n1ccnn1` [KK094] here?
A: 0.3 µM

Q: And the “Concentration inhibiting the recovery of seed germination by KAR2” value [2]?
A: 100 µM
